Test results as given in ChEMBL document CHEMBL1138784, “Rational design, synthesis, and biological evaluation of bis(pyrimido[5,6,1-de]acridines) and bis(pyrazolo[3,4,5-kl]acridine-5-carboxamides) as new anticancer agents” (J Med Chem, 2004).
pIC50: −log10 of the molar value.

What was measured:
HT-29 = assay: Cytotoxicity is determined as the concentration required to inhibit the growth of human colon adenocarcinoma (HT-29) cell line; format: functional, cell-based
Nucleic Acid [1] = assay: Binding site preference is determined as the ratio of Poly (dA-dT)2 to Poly (dG-dC)2; format: nucleic-acid assay
In short: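 Ethidium displacement fluorometry at pH 7.0 (10 mM Na2HPO4, 10 mM NaH2PO4, 1 mM EDTA) with 1.26 μM ethidium bromide and 1 μM [poly(dA-dT)]2 or [poly(dG-dC)]2, 20 °C. Ex 546 nm, em 595 nm, drug added serially from a DMSO stock. Preference taken from the [AT]/[GC] ratio of C50 values, counted significant only below 0.7 or above 1.3.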

Nucleic Acid [2] = assay: Binding site preference is determined as the ratio of AT to GC
[3] = Cytotoxicity against human LoVo cancer cell line was determined after 1 hr; format: cell-based
In short: (§1)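 MTT assay on doxorubicin-sensitive LoVo and resistant LoVo/Dx cells, 24 h preincubation, then 1 h or 144 h drug exposure at 37 °C, 5% CO2. IC50 in nM. Resistance index is IC50 on LoVo/Dx divided by IC50 on LoVo.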

MKN-45 = assay: Cytotoxicity against human MKN45 cancer cell line was determined after 144 hr; format: functional, cell-based; conditions: MKN-45, 144 h
In short: (§2)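 MTT colorimetric assay. Cells seeded by growth characteristics and preincubated 24 h, then exposed to drug for 1 h or 144 h at 37 °C, 5% CO2. H460M, MKN45 and PC-3 were grown in RPMI 1640 with 10% FCS. HCT116 was grown in D-MEM with 10% FBS and 2 mM glutamine.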

PC-3 = assay: Cytotoxicity against human PC3 cancer cell line was determined after 144 hr; format: functional, cell-based; conditions: PC-3, 144 h; in short: as §2
[4] = Cytotoxicity against human H460M cancer cell line was determined after 1 hr; format: cell-based; conditions: Cancer cell lines; in short: as §2
LoVo = assay: Cytotoxicity against human LoVo cancer cell line was determined after 144 hr; format: functional, cell-based; in short: as §1
[5] = Cytotoxicity against human HCT116 cancer cell line was determined after 1 hr; format: cell-based; conditions: HCT-116, 1 h; in short: as §2
HCT-116 = assay: Cytotoxicity against human HCT116 cancer cell line was determined after 144 hr; format: functional, cell-based; conditions: HCT-116, 144 h; in short: as §2
[6] = Cytotoxicity against human H460M cancer cell line was determined after 144 hr; format: functional, cell-based; conditions: Cancer cell lines; in short: as §2
[7] = Cytotoxicity against human MKN45 cancer cell line was determined after 1 hr; format: cell-based; conditions: Cancer cell lines; in short: as §2
[8] = Cytotoxicity against human PC3 cancer cell line was determined after 1 hr; format: cell-based; conditions: Cancer cell lines; in short: as §2

| Structure (SMILES) | pIC50 (HT-29) | Binding site preference (Nucleic Acid [1]) | also measured |
| --- | --- | --- | --- |
| CN(C)CCn1c(=O)c2ccc(NCCCCCCCCNc3ccc4c(=O)n(CCN(C)C)c(=O)n5c6ccccc6c(=O)c3c45)c3c(=O)c4ccccc4n(c1=O)c23 | 6.44 | 41 | – |
| COc1ccc2c(c1)-c1nn(CCN(C)C)c3ccc(C(=O)NCCN(C)CCNC(=O)c4ccc5c6c(c7cc(OC)ccc7nc46)NN5CCN(C)C)c(c13)N2 | 6.82 | 2.8 | – |
| COc1ccc2nc3c(C(=O)NCCN(C)C)ccc(NCCCN(C)CCCNc4ccc(C(=O)NCCN(C)C)c5nc6ccc(OC)cc6c(O)c45)c3c(O)c2c1 | 7.41 | 1.9 | – |
| COc1cc2c(=O)c3c(NCCN(C)C)ccc4c(=O)n(CCN(C)C)c(=O)n(c2cc1OC)c43 | – | – | Binding site preference (Nucleic Acid [2]): 0.12 |
| CN(C)CCn1c(=O)c2ccc(NCCN(C)CCNc3ccc4c(=O)n(CCN(C)C)c(=O)n5c6ccc(O)cc6c(=O)c3c45)c3c(=O)c4cc(O)ccc4n(c1=O)c23 | 6.41 | 9.1 | – |
| O=C1c2c(O)ccc(O)c2C(=O)c2c(NCCNCCO)ccc(NCCNCCO)c21 [MITOXANTRONE] | – | – | pIC50 [3]: 7.92; pIC50 (MKN-45): 7.92; pIC50 (PC-3): 8.15; pIC50 [4]: 9.07; pIC50 (LoVo): 8.48; pIC50 [5]: 6.96; pIC50 (HCT-116): 8.24; pIC50 [6]: 9.12; pIC50 [7]: 8.17; pIC50 [8]: 7.12 |
| CN(C)CCNC(=O)c1ccc2c3c(c4ccccc4nc13)NN2CCN(C)C | – | 3.4 | – |
| CN(C)CCn1c(=O)c2ccc(NCCCCCCNc3ccc4c(=O)n(CCN(C)C)c(=O)n5c6ccccc6c(=O)c3c45)c3c(=O)c4ccccc4n(c1=O)c23 | 7.37 | 30 | – |
| CN(C)CCNc1ccc(C(=O)NCCCN(C)CCCNC(=O)c2ccc(NCCN(C)C)c3c(O)c4cc(O)ccc4nc23)c2nc3ccc(O)cc3c(O)c12 | 6.10 | 1.6 | – |
| CN(C)CCNC(=O)c1ccc2c3c(c4cc(O)ccc4nc13)NN2CCN(C)C | – | 5.1 | – |
| CN(C)CCNc1ccc(C(=O)NCCCN(C)CCCNC(=O)c2ccc(NCCN(C)C)c3c(=O)c4ccccc4[nH]c23)c2[nH]c3ccccc3c(=O)c12 | 7.24 | 10 | – |
| CN(C)CCN1Nc2c3cc(O)ccc3nc3c(C(=O)NCCN(C)CCNC(=O)c4ccc5c6c(c7cc(O)ccc7nc46)NN5CCN(C)C)ccc1c23 | < 5.00 | 2.8 | – |
| CN(C)CCNC(=O)c1ccc(NCCCN(C)CCCNc2ccc(C(=O)NCCN(C)C)c3nc4ccc(O)cc4c(O)c23)c2c(O)c3cc(O)ccc3nc12 | 5.16 | 1.8 | – |
| COc1ccc2c(c1)c(=O)c1c(NCCN(C)C)ccc3c(=O)n(CCN(C)C)c(=O)n2c31 | – | – | Binding site preference (Nucleic Acid [2]): 0.22 |
| CN(C)CCn1c(=O)c2ccc(NCCN(C)CCNc3ccc4c(=O)n(CCN(C)C)c(=O)n5c6ccccc6c(=O)c3c45)c3c(=O)c4ccccc4n(c1=O)c23 | 6.96 | 4.3 | – |
| CN(C)CCNC(=O)c1ccc(NCCCN(C)CCCNc2ccc(C(=O)NCCN(C)C)c3nc4ccccc4c(O)c23)c2c(O)c3ccccc3nc12 | 9.37 | – | – |
| CN(C)CCn1c(=O)c2ccc(NCCCNc3ccc4c(=O)n(CCN(C)C)c(=O)n5c6ccccc6c(=O)c3c45)c3c(=O)c4ccccc4n(c1=O)c23 | 6.41 | 8.9 | – |
| CN(C)CCN1Nc2c3cc(O)ccc3nc3c(C(=O)NCCCN(C)CCCNC(=O)c4ccc5c6c(c7cc(O)ccc7nc46)NN5CCN(C)C)ccc1c23 | 6.11 | 1.3 | – |
| CN(C)CCNC(=O)c1ccc(NCCCN(C)CCCNc2ccc(C(=O)NCCN(C)C)c3nc4ccc([N+](=O)[O-])cc4c(O)c23)c2c(O)c3cc([N+](=O)[O-])ccc3nc12 | > 10.00 | – | – |
| CN(C)CCNc1ccc2c(=O)n(CCN(C)C)c(=O)n3c4ccccc4c(=O)c1c23 | – | – | Binding site preference (Nucleic Acid [2]): 0.57 |
| COc1ccc2nc3c(C(=O)NCCCN(C)CCCNC(=O)c4ccc(NCCN(C)C)c5c(O)c6cc(OC)ccc6nc45)ccc(NCCN(C)C)c3c(O)c2c1 | 8.70 | 2.5 | – |
| CN(C)CCNc1ccc2c(=O)n(CCN(C)C)c(=O)n3c4ccc(O)cc4c(=O)c1c23 | – | – | Binding site preference (Nucleic Acid [2]): 0.25 |
| CN(C)CCn1c(=O)c2ccc(NCCN(C)CCN(C)CCNc3ccc4c(=O)n(CCN(C)C)c(=O)n5c6ccccc6c(=O)c3c45)c3c(=O)c4ccccc4n(c1=O)c23 | 6.41 | 84 | – |
| COc1ccc2c(c1)-c1nn(CCN(C)C)c3ccc(C(=O)NCCN(C)C)c(c13)N2 | – | 1.6 | – |
| CN(C)CCN1Nc2c3ccccc3nc3c(C(=O)NCCN(C)CCNC(=O)c4ccc5c6c(c7ccccc7nc46)NN5CCN(C)C)ccc1c23 | 6.44 | 4.3 | – |
| COc1cc2c(=O)c3c(NCCCN(C)CCCNc4ccc5c(=O)n(CCN(C)C)c(=O)n6c7cc(OC)c(OC)cc7c(=O)c4c56)ccc4c(=O)n(CCN(C)C)c(=O)n(c2cc1OC)c43 | 6.60 | 4.6 | – |
| CN(C)CCn1c(=O)c2ccc(NCCCCCCCCCCCCNc3ccc4c(=O)n(CCN(C)C)c(=O)n5c6ccccc6c(=O)c3c45)c3c(=O)c4ccccc4n(c1=O)c23 | 5.46 | 12 | – |
| COc1ccc2c(c1)c(=O)c1c(NCCN(C)CCNc3ccc4c(=O)n(CCN(C)C)c(=O)n5c6ccc(OC)cc6c(=O)c3c45)ccc3c(=O)n(CCN(C)C)c(=O)n2c31 | 6.14 | – | – |
| CN(C)CCNc1ccc2c(=O)n(CCN(C)C)c(=O)n3c4ccc([N+](=O)[O-])cc4c(=O)c1c23 | – | – | Binding site preference (Nucleic Acid [2]): 0.12 |
